Measured values reported in ChEMBL document CHEMBL1250448, “Inhibitor hijacking of Akt activation” (Nat Chem Biol, 2009).
Each block holds one compound with its values, some of them ahead of it. Calls of active or inactive are those of the source. No cut-off for these calls is given here.

What was measured:
HEK-293T [1] = experiment: Induction of myristoylated AKT3 M229G mutant Ser473 hyperphosphorylation expressed in HEK293T cells at 2.5 uM after 30 mins pretreated with mTOR kinase inhibitor PP242 for 10 mins before compound addition by immunoblotting; format: cell-based
[2] = test system: RAC-alpha serine/threonine-protein kinase (Homo sapiens), P31749 [M227G]; experiment: Induction of myristoylated AKT1 M227G mutant Thr308 hyperphosphorylation expressed in HEK293T cells at 2.5 uM after 30 mins pretreated with PDK1 inhibitor BX-795 for 10 mins before compound addition by immunoblotting; format: cell-based; conditions: HEK-293T
Sequence of RAC-alpha serine/threonine-protein kinase (Homo sapiens), P31749 [M227G] (P31749 whole entry M227G): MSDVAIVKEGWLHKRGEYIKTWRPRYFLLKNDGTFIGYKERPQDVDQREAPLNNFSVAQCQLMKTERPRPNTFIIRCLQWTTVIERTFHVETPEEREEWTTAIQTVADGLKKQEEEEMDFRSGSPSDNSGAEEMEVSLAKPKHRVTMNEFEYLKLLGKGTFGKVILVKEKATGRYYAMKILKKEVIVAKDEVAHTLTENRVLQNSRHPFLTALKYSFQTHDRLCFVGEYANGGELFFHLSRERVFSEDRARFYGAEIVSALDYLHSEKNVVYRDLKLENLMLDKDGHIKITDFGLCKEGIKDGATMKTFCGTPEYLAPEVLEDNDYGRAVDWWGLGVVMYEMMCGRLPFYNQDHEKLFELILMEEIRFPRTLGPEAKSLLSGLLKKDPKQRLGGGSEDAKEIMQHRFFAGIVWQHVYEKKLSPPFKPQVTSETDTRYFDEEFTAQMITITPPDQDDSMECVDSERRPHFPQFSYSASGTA

HEK-293T [3] = experiment: Induction of nonmyristoylated AKT2 M225G and kinase dead D289A mutant Thr308 hyperphosphorylation expressed in HEK293T cells at 2.5 uM after 30 mins by immunoblotting; format: cell-based
[4] = test system: RAC-alpha serine/threonine-protein kinase (Homo sapiens), P31749 [M227G]; experiment: Induction of myristoylated AKT1 M227G Thr308 hyperphosphorylation expressed in MiaPaCa2 cells at 2.5 uM after 30 mins by immunoblotting; format: cell-based
[5] = test system: RAC-alpha serine/threonine-protein kinase (Homo sapiens), P31749 [M227G]; experiment: Induction of myristoylated AKT1 M227G Thr308 hyperphosphorylation expressed in MCF7 cells at 2.5 uM after 30 mins by immunoblotting; format: cell-based
HEK-293T [6] = experiment: Induction of myristoylated AKT3 M229G mutant Thr308 hyperphosphorylation expressed in HEK293T cells at 2.5 uM after 30 mins pretreated with PDK1 inhibitor BX-795 for 10 mins before compound addition by immunoblotting; format: cell-based
PC-3 [7] = experiment: Induction of myristoylated AKT2 M225G mutant Ser473 hyperphosphorylation expressed in PC3 cells at 2.5 uM after 30 mins by immunoblotting; format: cell-based
[8] = test system: RAC-alpha serine/threonine-protein kinase (Homo sapiens), P31749 [M227G,D292A]; experiment: Induction of myristoylated AKT1 M227G and kinase dead D292A mutant Thr308 hyperphosphorylation expressed in MiaPaCa2 cells at 2.5 uM after 30 mins by immunoblotting; format: cell-based
Sequence of RAC-alpha serine/threonine-protein kinase (Homo sapiens), P31749 [M227G,D292A] (P31749 whole entry M227G/D292A): as the sequence (P31749 whole entry M227G) above, with D292A counted along it

[9] = test system: RAC-alpha serine/threonine-protein kinase (Homo sapiens), P31749 [M227G]; experiment: Induction of myristoylated AKT1 M227G Ser473 hyperphosphorylation expressed in PC3 cells at 2.5 uM after 30 mins by immunoblotting; format: cell-based; conditions: PC-3
PC-3 [10] = experiment: Induction of myristoylated AKT2 M225G and kinase dead D289A mutant Ser473 hyperphosphorylation expressed in PC3 cells at 2.5 uM after 30 mins by immunoblotting; format: cell-based
[11] = test system: RAC-alpha serine/threonine-protein kinase (Homo sapiens), P31749 [M227G]; experiment: Induction of flag tagged AKT1 M227G Ser473 hyperphosphorylation expressed in HEK293 cells at 2.5 uM after 30 mins by immunoblotting; format: cell-based
[12] = test system: RAC-alpha serine/threonine-protein kinase (Homo sapiens), P31749 [M227G]; experiment: Induction of myristoylated AKT1 M227G mutant Thr308 hyperphosphorylation expressed in HEK293T cells at 2.5 uM after 30 mins pretreated with mTOR kinase inhibitor PP242 for 10 mins before compound addition by immunoblotting; format: cell-based; conditions: HEK-293T
HEK-293T [13] = experiment: Induction myristoylated AKT2 M225G mutant Ser473 hyperphosphorylation expressed in HEK293T cells at 2.5 uM after 30 mins pretreated with PDK1 inhibitor BX-795 for 10 mins before compound addition by immunoblotting; format: cell-based
[14] = test system: RAC-alpha serine/threonine-protein kinase (Homo sapiens), P31749 [M227G]; experiment: Induction of membrane localized myristoylated AKT1 M227G mutant Ser473 hyperphosphorylation expressed in HEK293T cells at 2.5 uM after 30 mins by immunoblotting; format: cell-based; conditions: HEK-293T
[15] = test system: RAC-alpha serine/threonine-protein kinase (Homo sapiens), P31749 [M227G,D292A]; experiment: Induction of myristoylated AKT1 M227G and kinase dead D292A mutant Ser473 hyperphosphorylation expressed in MCF7 cells at 2.5 uM after 30 mins by immunoblotting; format: cell-based
[16] = test system: RAC-alpha serine/threonine-protein kinase (Homo sapiens), P31749 [M227G,D292A]; experiment: Induction of myristoylated AKT1 M227G and kinase dead D292A mutant Ser473 hyperphosphorylation expressed in MiaPaCa2 cells at 2.5 uM after 30 mins by immunoblotting; format: cell-based
HEK-293T [17] = experiment: Induction of myristoylated AKT3 M229G mutant Ser473 hyperphosphorylation expressed in HEK293T cells at 2.5 uM after 30 mins pretreated with PDK1 inhibitor BX-795 for 10 mins before compound addition by immunoblotting; format: cell-based
[18] = test system: RAC-alpha serine/threonine-protein kinase (Homo sapiens), P31749 [M227G]; experiment: Induction of myristoylated AKT1 M227G mutant Ser473 hyperphosphorylation expressed in HEK293T cells at 2.5 uM after 30 mins pretreated with mTOR kinase inhibitor PP242 for 10 mins before compound addition by immunoblotting; format: cell-based; conditions: HEK-293T
[19] = target: RAC-alpha serine/threonine-protein kinase (Homo sapiens, UniProt P31749); experiment: Induction of flag-tagged wild type AKT1 Thr308 hyperphosphorylation expressed in HEK293 cells coexpressing HA-tagged AKT1 M227G after 30 mins by immunoblotting
[20] = test system: RAC-alpha serine/threonine-protein kinase (Homo sapiens), P31749 [M227G]; experiment: Induction of myristoylated AKT1 M227G Ser473 hyperphosphorylation expressed in MCF7 cells at 2.5 uM after 30 mins by immunoblotting; format: cell-based
HEK-293T [21] = experiment: Induction myristoylated AKT2 M225G mutant Ser473 hyperphosphorylation expressed in HEK293T cells at 2.5 uM after 30 mins pretreated with mTOR kinase inhibitor PP242 for 10 mins before compound addition by immunoblotting; format: cell-based
[22] = target: Glycogen synthase kinase-3 alpha (Homo sapiens) (UniProt P49840); experiment: Inhibition of GSK3A at 1 uM in presence of 10 uM ATP by Select Screen kinase assay relative to untreated control
How it was run: (§1)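 Part of a 220-kinase panel of purified kinases, each tested with compound at 1 μM. Percent inhibition was measured in the Invitrogen SelectScreen profiling assay.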

[23] = target: Serine/threonine-protein kinase D1 (Homo sapiens) (UniProt Q15139); experiment: Inhibition of PRKD1 at 1 uM in presence of 10 uM ATP by Select Screen kinase assay relative to untreated control
Sequence of Serine/threonine-protein kinase D1 (Homo sapiens) (Q15139 whole entry): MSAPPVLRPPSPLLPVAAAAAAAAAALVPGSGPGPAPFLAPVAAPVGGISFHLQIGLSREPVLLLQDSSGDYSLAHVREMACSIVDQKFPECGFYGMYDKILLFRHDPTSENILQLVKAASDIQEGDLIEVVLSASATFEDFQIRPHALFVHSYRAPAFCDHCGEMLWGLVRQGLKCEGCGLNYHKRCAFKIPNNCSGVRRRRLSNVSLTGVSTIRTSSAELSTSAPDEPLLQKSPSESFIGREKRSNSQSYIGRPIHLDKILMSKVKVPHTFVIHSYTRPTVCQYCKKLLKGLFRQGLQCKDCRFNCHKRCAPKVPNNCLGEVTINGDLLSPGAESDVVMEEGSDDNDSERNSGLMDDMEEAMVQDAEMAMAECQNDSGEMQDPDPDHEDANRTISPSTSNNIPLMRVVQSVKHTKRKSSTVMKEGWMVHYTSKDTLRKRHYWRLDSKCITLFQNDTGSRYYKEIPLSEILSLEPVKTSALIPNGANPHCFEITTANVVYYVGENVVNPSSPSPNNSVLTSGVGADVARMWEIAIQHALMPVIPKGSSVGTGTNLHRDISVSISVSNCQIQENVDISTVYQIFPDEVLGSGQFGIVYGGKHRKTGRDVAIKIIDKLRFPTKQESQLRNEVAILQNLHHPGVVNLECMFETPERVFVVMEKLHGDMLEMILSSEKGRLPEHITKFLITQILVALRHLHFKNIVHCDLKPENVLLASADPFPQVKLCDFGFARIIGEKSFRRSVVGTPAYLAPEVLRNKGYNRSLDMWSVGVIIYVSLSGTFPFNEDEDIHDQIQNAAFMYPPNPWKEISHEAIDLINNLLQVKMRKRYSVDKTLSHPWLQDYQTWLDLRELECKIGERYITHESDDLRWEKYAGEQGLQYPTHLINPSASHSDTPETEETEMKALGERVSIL

[24] = target: Ephrin type-B receptor 4 (Homo sapiens) (UniProt P54760); experiment: Inhibition of EPHB4 at 1 uM in presence of 10 uM ATP by Select Screen kinase assay relative to untreated control
Sequence of Ephrin type-B receptor 4 (Homo sapiens) (P54760 whole entry): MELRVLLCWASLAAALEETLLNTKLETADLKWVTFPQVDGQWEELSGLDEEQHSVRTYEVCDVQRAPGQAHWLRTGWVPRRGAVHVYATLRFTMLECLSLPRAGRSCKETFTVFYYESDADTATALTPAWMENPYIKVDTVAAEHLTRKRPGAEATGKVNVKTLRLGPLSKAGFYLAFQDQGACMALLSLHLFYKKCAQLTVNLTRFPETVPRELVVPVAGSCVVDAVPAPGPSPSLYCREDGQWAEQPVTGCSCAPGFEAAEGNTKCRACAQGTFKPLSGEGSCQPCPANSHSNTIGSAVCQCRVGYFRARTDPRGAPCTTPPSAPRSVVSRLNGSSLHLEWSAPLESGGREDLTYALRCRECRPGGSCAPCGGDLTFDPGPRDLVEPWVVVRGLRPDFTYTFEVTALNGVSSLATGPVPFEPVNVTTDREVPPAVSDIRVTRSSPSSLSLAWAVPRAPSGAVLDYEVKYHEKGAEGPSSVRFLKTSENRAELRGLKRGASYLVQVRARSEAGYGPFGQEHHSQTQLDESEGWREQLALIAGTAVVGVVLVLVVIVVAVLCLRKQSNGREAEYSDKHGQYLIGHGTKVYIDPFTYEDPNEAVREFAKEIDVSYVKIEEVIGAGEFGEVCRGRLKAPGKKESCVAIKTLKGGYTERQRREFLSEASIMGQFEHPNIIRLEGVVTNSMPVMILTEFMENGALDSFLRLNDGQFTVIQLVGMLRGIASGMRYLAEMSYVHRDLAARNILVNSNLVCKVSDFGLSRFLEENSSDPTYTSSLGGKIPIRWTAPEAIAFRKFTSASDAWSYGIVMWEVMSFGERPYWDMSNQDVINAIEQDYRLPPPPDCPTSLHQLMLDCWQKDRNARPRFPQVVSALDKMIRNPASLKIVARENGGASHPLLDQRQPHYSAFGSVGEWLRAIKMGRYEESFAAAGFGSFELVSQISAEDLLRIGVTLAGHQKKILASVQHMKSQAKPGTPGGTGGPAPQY
How it was run: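 Single-point screen at 1 μM against a panel of 220 purified kinases, run by Invitrogen staff as a SelectScreen profiling service. Read-out is percent inhibition of kinase activity.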

[25] = target: Glycogen synthase kinase-3 beta (Homo sapiens) (UniProt P49841); experiment: Inhibition of GSK3B at 1 uM in presence of 10 uM ATP by Select Screen kinase assay relative to untreated control; how it was run: as §1
Sequence of Glycogen synthase kinase-3 beta (Homo sapiens) (P49841 whole entry, looked up): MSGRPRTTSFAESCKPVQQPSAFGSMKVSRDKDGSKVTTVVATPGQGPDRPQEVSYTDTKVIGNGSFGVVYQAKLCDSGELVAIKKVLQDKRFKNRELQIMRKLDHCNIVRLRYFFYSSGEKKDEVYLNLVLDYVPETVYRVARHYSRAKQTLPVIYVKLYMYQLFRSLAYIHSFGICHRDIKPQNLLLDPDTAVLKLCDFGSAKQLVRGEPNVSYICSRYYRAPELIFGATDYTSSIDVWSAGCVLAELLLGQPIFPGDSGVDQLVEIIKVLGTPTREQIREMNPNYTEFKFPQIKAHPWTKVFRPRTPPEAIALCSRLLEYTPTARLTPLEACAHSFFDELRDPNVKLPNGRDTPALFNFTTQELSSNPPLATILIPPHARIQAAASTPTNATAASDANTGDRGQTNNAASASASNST

[26] = target: Serine/threonine-protein kinase PAK 6 (Homo sapiens) (UniProt Q9NQU5); experiment: Inhibition of PAK6 at 1 uM in presence of 10 uM ATP by Select Screen kinase assay relative to untreated control
[27] = target: Tyrosine-protein kinase JAK2 (Homo sapiens) (UniProt O60674); experiment: Inhibition of JAK2 at 1 uM in presence of 10 uM ATP by Select Screen kinase assay relative to untreated control
Sequence of Tyrosine-protein kinase JAK2 (Homo sapiens) (O60674 whole entry): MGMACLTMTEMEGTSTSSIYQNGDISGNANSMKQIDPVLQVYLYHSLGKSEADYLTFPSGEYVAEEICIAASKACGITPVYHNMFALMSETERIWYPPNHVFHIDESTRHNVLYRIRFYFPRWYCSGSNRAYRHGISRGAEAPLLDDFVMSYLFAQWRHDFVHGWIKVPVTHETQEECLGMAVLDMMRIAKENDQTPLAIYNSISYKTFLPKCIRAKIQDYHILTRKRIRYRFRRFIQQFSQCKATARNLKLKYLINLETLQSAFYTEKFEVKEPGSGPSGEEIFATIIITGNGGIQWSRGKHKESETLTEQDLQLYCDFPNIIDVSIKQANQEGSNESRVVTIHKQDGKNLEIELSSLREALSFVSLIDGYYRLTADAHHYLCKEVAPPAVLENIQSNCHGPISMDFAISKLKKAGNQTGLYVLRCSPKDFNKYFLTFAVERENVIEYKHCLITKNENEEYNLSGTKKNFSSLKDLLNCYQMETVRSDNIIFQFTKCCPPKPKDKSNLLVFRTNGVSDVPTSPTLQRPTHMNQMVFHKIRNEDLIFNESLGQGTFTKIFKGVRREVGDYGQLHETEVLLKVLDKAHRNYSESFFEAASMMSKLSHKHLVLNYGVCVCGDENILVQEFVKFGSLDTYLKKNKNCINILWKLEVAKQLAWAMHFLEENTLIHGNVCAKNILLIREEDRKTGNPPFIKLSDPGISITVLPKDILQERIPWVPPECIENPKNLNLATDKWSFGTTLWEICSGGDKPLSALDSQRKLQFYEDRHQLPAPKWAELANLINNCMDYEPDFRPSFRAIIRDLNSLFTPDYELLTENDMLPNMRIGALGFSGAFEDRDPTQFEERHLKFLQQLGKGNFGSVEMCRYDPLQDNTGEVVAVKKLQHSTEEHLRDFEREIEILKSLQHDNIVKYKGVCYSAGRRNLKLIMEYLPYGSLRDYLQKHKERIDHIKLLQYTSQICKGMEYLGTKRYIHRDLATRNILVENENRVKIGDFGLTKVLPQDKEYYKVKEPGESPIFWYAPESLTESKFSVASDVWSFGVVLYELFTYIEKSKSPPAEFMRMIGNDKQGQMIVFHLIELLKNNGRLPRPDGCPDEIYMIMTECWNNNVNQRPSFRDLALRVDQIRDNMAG
How it was run: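 Single-concentration profiling at 1 μM against a panel of 220 purified kinases, run as an outsourced SelectScreen kinase profiling service. Activity is expressed as percent inhibition.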

[28] = target: Dual specificity protein kinase CLK2 (Homo sapiens) (UniProt P49760); experiment: Inhibition of CLK2 at 1 uM in presence of 10 uM ATP by Select Screen kinase assay relative to untreated control; how it was run: as §1
Sequence of Dual specificity protein kinase CLK2 (Homo sapiens) (P49760 whole entry, looked up): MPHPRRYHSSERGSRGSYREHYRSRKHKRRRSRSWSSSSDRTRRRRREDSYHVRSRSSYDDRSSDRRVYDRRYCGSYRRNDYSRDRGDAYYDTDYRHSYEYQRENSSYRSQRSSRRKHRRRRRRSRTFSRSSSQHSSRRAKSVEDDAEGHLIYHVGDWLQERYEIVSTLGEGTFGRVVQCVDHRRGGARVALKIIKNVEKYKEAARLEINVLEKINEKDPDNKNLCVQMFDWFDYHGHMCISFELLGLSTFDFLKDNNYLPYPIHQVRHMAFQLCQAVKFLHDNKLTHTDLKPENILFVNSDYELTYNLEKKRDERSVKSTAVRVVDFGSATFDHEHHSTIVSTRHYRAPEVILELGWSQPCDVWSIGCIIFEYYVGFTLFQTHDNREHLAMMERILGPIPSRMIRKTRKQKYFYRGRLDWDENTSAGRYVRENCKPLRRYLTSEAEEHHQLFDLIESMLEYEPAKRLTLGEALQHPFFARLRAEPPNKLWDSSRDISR

[29] = target: Serine/threonine-protein kinase 26 (Homo sapiens) (UniProt Q9P289); experiment: Inhibition of MST4 at 1 uM in presence of 100 uM ATP by Select Screen kinase assay relative to untreated control

- Activity [2]: inactive
- Activity [4]: Active
- Activity [5]: Active
- Activity [8]: Active
- Activity [9]: Active
- Activity [11]: Active
- Activity [12]: Active
- Activity [14]: Active
- Activity [15]: Active
- Activity [16]: Active
- Activity [18]: inactive
- Activity [19]: inactive
- Activity [20]: Active
SMILES: CCCc1cc(-c2cncc(OC[C@@H](N)Cc3c[nH]c4ccccc34)c2)cc2c(C)n[nH]c12
- Activity (HEK-293T [1]): inactive
- Activity (HEK-293T [3]): Active
- Activity (HEK-293T [6]): inactive
- Activity (PC-3 [7]): Active
- Activity (PC-3 [10]): Active
- Activity (HEK-293T [13]): inactive
- Activity (HEK-293T [17]): inactive
- Activity (HEK-293T [21]): inactive

- inhibition [22]: 80%
- inhibition [23]: 5%
- inhibition [24]: 11%
- inhibition [25]: 67%
- inhibition [26]: 5%
- inhibition [27]: -9%
- inhibition [28]: 85%
- inhibition [29]: 11%
SMILES: COc1ccccc1N1CCN(c2ncnc3[nH]nc(Br)c23)CC1

- inhibition [22]: 69%
- inhibition [23]: 71%
- inhibition [24]: 8%
- inhibition [25]: 69%
- inhibition [26]: 11%
- inhibition [27]: 74%
- inhibition [28]: 70%
SMILES: O=C(NCCCNc1nc(Nc2cccc(NC(=O)N3CCCC3)c2)ncc1I)c1cccs1
